# Positions count from the first letter of the chain named. Names may count otherwise.
# B1: K16Q ArsA: ArsA with signature Lys16 (A1 half) changed to glutamine (protein, UniProt P08690 1-583, looked up, variant K16Q)
# Arsenical pump-driving ATPase: MQFLQNIPPYLFFTGQGGVGKTSISCATAIRLAEQGKRVLLVSTDPASNVGQVFSQTIGITIQAIASVPGLSALEIDPQAAAQQYRARIVDPIKGVLPDDVVSSINEQLSGACTTEIAAFDEFTGLLTDASLLTRFDHIIFDTAPTGHTIRLLQLPGAWSSFIDSNPEGASCLGPMAGLEKQREQYAYAVEALSDPKRTRLVLVARLQKSTLQEVARTHLELAAIGLKNQYLVINGVLPKTEAANDTLAAAIWEREQEALANLPADLAGLPTDTLFLQPVNMVGVSALSRLLSTQPVASPSSDEYLQQRPDIPSLSALVDDIARNEHGLIMLMGKGGVGKTTMAAAIAVRLADMGFDVHLTTSDPAAHLSMTLNGSLNNLQVSRIDPHEETERYRQHVLETKGKELDEAGKRLLEEDLRSPCTEEIAVFQAFSRVIREAGKRFVVMDTAPTGHTLLLLDATGAYHREIAKKMGEKGHFTTPMMLLQDPERTKVLLVTLPETTPVLEAANLQADLERAGIHPWGWIINNSLSIADTRSPLLRMRAQQELPQIESVKRQHASRVALVPVLASEPTGIDKLKQLAG
# B2: C113A/C422A: ArsA derivative lacking the Sb(III)-binding residues Cys113 and Cys422 (protein, UniProt P08690 1-583, looked up, variant C113A C422A)
# Arsenical pump-driving ATPase: B1 Arsenical pump-driving ATPase with Q16K, C113A, C422A
# B3: K335Q ArsA: ArsA with signature Lys335 (A2 half) changed to glutamine (protein, UniProt P08690 1-583, looked up, variant K335Q)
# Arsenical pump-driving ATPase: B1 Arsenical pump-driving ATPase with Q16K, K335Q
# Key:
# ThArsA [1] = test: Photoaffinity labelling with increasing 8-azido[γ-32P]ATP; type: binding; details: read-out: apparent Kd
# K16Q ThArsA = test: as above; type: binding; details: read-out: apparent Kd
# ThArsA [2] = type: biochemical; details: read-out: Km for ATP
# wild-type ArsA = wild-type ArsA (Escherichia coli, UniProt P08690); details: read-out: Km for ATP
# Sequence of wild-type ArsA (P08690 whole entry): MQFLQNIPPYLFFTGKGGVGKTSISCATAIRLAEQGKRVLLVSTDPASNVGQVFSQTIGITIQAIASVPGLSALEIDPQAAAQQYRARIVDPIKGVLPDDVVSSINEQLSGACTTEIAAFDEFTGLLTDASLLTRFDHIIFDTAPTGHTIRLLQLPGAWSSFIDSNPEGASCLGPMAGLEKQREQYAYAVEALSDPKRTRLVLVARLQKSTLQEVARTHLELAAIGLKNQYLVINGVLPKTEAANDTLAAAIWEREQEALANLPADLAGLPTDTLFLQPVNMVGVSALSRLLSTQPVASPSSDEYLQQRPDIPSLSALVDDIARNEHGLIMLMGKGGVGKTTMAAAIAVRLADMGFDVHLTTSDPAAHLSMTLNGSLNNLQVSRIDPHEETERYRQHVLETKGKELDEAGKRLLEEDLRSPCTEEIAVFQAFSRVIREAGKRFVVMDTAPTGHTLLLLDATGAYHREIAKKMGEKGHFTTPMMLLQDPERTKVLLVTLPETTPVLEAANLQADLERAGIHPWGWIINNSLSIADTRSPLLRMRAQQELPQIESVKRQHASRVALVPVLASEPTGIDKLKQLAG
# E. coli strain JM109 = test: Arsenite resistance assay; type: cell-based, Escherichia coli
# [3] = ATPase activity, NADH-coupled assay; type: biochemical, Escherichia coli; details: for ATPase activity relative to wild type: % of wild-type activity
# Sb = type: binding, Escherichia coli; details: 10 μM ArsA, 2 mM ATPγS, 2.5 mM MgCl2; Sb(III) per ArsA
# Summary of the method: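 Purified ArsA buffer-exchanged into 50 mM MOPS-KOH pH 7.5. Incubated 1 h on ice with 2 mM ATPγS, 2.5 mM MgCl2 and a range of potassium antimonyl tartrate concentrations. Unbound metalloid removed on a spin gel-filtration column in the same buffer. Eluate diluted in 2% HNO3 and antimony measured by ICP-MS against an antimony standard. Binding expressed as a function of Sb(III) concentration.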
molecule,measurement,setting,value
"[N-]=[N+]=Nc1nc2c(N)ncnc2n1[C@@H]1O[C@H](COP(=O)(O)OP(=O)(O)OP(=O)(O)O)[C@@H](O)[C@H]1O [8-azido[γ-32P]ATP, 8-azidoadenosine 5'-[γ-32P]triphosphate]",Kd,ThArsA [1],50 µM
same,Kd,K16Q ThArsA,55 µM
"Nc1ncnc2c1ncn2[C@@H]1O[C@H](COP(=O)(O)OP(=O)(O)OP(=O)(O)O)[C@@H](O)[C@H]1O [ATP, adenosine 5'-triphosphate]",Km,ThArsA [2],170 µM
same,Km,wild-type ArsA,170 µM
O=[As][O-].[Na+] [sodium arsenite],sodium arsenite concentration in which cells could grow,E. coli strain JM109; cells expressing wild-type arsA and arsB genes,5 mM
same,sodium arsenite concentration at which cells were sensitive,E. coli strain JM109; cells without an ars operon,1 mM
B1,ATPase activity relative to wild type,[3],70%
same,ATPase activity relative to wild type,[3]; listed as K16Q,approximately 70%
same,EC50,[3]; read-out: concentration of antimonite [Sb(III)] required for half-maximal activation,20 µM
same,reduction in the affinity of ATP,[3]; versus wild type,3 fold
B2,stoichiometry of Sb(III) binding,Sb,only background levels
B3,ATPase activity (in words),[3]; purified protein,inactive

# — article PMC3773367 (Biochemistry, 2010)
